Measured values: ChEMBL document CHEMBL1123771, “Synthesis and structure-activity relationships of potent new angiotensin converting enzyme inhibitors containing saturated bicyclic amino acids” (J Med Chem, 1987)
One block for each compound: values may come before it.

Key:
[1] = target: T1, Angiotensin-converting enzyme (Rattus norvegicus, UniProt P47820); test: Inhibition of rat Angiotensin I converting enzyme (ACE), using Hip-Gly-Gly as synthetic substrate.
T1 sequence (P47820 whole entry): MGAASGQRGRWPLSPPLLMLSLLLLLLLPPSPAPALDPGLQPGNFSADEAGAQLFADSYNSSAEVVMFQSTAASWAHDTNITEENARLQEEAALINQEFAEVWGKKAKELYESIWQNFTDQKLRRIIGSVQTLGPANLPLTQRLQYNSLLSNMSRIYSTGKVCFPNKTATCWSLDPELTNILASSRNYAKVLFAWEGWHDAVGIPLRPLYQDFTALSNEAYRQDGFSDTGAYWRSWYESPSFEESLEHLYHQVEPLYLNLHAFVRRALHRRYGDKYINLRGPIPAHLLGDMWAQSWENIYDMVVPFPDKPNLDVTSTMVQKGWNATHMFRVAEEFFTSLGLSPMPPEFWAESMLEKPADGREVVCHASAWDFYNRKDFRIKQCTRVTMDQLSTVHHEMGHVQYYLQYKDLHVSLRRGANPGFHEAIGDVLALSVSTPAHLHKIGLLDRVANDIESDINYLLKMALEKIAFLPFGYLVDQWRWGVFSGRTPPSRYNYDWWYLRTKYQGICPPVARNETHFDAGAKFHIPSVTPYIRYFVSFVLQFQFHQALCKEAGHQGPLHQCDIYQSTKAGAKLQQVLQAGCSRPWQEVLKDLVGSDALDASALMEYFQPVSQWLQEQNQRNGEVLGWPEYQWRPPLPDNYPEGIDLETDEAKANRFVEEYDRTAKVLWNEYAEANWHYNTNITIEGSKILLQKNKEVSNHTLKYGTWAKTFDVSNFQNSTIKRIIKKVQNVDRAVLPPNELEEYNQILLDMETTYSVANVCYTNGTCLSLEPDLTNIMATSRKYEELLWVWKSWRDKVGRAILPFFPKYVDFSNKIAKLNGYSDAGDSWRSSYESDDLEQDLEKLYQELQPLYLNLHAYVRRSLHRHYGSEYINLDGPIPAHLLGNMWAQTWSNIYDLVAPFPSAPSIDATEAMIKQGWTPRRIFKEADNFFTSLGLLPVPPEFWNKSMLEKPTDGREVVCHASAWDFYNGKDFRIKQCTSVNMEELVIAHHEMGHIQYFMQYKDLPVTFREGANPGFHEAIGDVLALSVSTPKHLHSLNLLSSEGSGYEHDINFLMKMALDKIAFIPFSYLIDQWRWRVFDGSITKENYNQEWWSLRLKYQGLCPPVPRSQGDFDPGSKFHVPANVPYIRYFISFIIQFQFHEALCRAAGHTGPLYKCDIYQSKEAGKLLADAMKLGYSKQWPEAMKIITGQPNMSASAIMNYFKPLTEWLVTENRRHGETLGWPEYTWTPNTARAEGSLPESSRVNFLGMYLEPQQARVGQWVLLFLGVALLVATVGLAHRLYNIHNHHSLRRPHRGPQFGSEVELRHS
How it was run: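 Radioassay of converting-enzyme activity with Hip-Gly-Gly as substrate; compounds dissolved at 2–5 mg/mL in Me2SO, then diluted to test concentrations in pH 8 buffer (0.05 M Hepes, 0.1 M NaCl, 0.6 M Na2SO4).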

Rattus norvegicus [2] = test: Maximum change in mean aortic blood pressure in conscious renal 2-kidney/1-clip goldblatt hypertensive rat at a dose 30 mg/kg administered orally at 8h; 3 animals tested; assay type: functional, Artery; conditions: route oral
How it was run: (§1)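 Male Sprague–Dawley rats made hypertensive at 4 weeks old by silver clip (0.2-mm gap) on left renal artery, contralateral kidney intact; 4–8 weeks development, cannulated (280–320 g), only mean aortic pressure >160 mmHg used. Oral dosing; 1-min running-average aortic pressure and heart rate logged every 30 min; maximum change from base line, mean ± SEM.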

Rattus norvegicus [3] = test: Mean aortic base line blood pressure in conscious renal 2-kidney/1-clip goldblatt hypertensive rat at a dose 30 mg/kg administered orally; assay type: functional, Artery; conditions: route oral
Rattus norvegicus [4] = test: Maximum change in mean aortic blood pressure in conscious renal 2-kidney/1-clip goldblatt hypertensive rat at a dose 30 mg/kg administered orally at 6 h; 3 animals tested; assay type: functional, Artery; conditions: route oral; how it was run: as §1
Rattus norvegicus [5] = test: Maximum change in mean aortic blood pressure in conscious renal 2-kidney/1-clip goldblatt hypertensive rat at a dose 30 mg/kg administered orally at 6 h; 4 animals tested; assay type: functional, Artery; conditions: route oral
Rattus norvegicus [6] = test: Mean aortic base line blood pressure in conscious renal 2-kidney/1-clip goldblatt hypertensive rat at a dose 10 mg/kg administered orally; assay type: functional, Artery; conditions: route oral
How it was run: (§2)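 Male Sprague–Dawley rats, 4 weeks old, given a silver clip (0.2-mm gap) on the left renal artery with the other kidney intact. Hypertension developed over 4–8 weeks, then rats (280–320 g) were aortic-cannulated; only those with mean pressure >160 mmHg were used. Oral dosing. One-minute running averages were logged every 30 min. Results are mean ± 1 SEM, from 3–5 rats.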

Rattus norvegicus [7] = test: Maximum change in mean aortic blood pressure in conscious renal 2-kidney/1-clip goldblatt hypertensive rat at a dose 3 mg/kg administered orally at 8h; 5 animals tested; assay type: functional, Artery; conditions: route oral; how it was run: as §2
Rattus norvegicus [8] = test: Maximum change in mean aortic blood pressure in conscious renal 2-kidney/1-clip goldblatt hypertensive rat at a dose 10 mg/kg administered orally at 3 hr; 5 animals tested; assay type: functional, Artery; conditions: route oral; how it was run: as §2
Rattus norvegicus [9] = test: Maximum change in mean aortic blood pressure in conscious renal 2-kidney/1-clip goldblatt hypertensive rat at a dose 30 mg/kg administered orally at 5h; 5 animals tested; assay type: functional, Artery; conditions: route oral; how it was run: as §2
Rattus norvegicus [10] = test: Mean aortic base line blood pressure in conscious renal 2-kidney/1-clip goldblatt hypertensive rat at a dose 3 mg/kg administered orally; assay type: functional, Artery; conditions: route oral; how it was run: as §2

IC50 [1]: > 100000 nM
Structure (SMILES): CCOC(=O)C(CCc1ccccc1)N1C(=O)C2CC3CCCCC3N2C(=O)C1C (stereo unspecified)

Structure (SMILES): O=C(O)C1Cc2ccccc2N1C(=O)CCS (stereo unspecified)
IC50 [1]: 140 nM

Structure (SMILES): O=C(O)[C@@H]1CCC(=O)N1C(=O)CCS
IC50 [1]: 960 nM

IC50 [1]: 35000 nM
Structure (SMILES): CC(=O)SCC(C)C(=O)N1[C@H](C(=O)O)C[C@@H]2CCCC[C@@H]21 (stereo in doubt; 9b)

Structure (SMILES): C[C@H](CS)C(=O)N1c2ccccc2C[C@H]1C(=O)O
IC50 [1]: 3.7 nM

Structure (SMILES): CC(=O)SCCC(=O)N1[C@H](C(=O)O)C[C@@H]2CCCC[C@@H]21 (stereo in doubt; 8a)
IC50 [1]: 560 nM

Structure (SMILES): O=C(O)[C@@H]1C[C@@H]2CCCC[C@@H]2N1C(=O)CCS (stereo in doubt; 8d)
IC50 [1]: 6.4 nM

Structure (SMILES): CC(CS)C(=O)N1C(=O)CCC1C(=O)O (stereo unspecified)
Mean aortic blood pressure (Rattus norvegicus [2]): -48 mmHg | IC50 [1]: 9.3 nM | Mean aortic blood pressure (Rattus norvegicus [3]): 185 mmHg

IC50 [1]: 1100 nM
Structure (SMILES): CC(CS)C(=O)N1[C@H](C(=O)O)C[C@@H]2CCCC[C@@H]21 (stereo in doubt; 9d)

Structure (SMILES): CC(CSC(=O)c1ccccc1)C(=O)N1[C@H](C(=O)O)C[C@@H]2CCCC[C@@H]21 (stereo partly specified)
IC50 [1]: 540 nM

Structure (SMILES): C1CCC(NC2CCCCC2)CC1.O=C(O)C1C2CCCCC2CN1C(=O)CCS (stereo unspecified)
Mean aortic blood pressure (Rattus norvegicus [4]): -76 mmHg | Mean aortic blood pressure (Rattus norvegicus [3]): 184 mmHg

Structure (SMILES): CC(CS)C(=O)N1CC2CCCCC2C1C(=O)O (stereo unspecified)
Mean aortic blood pressure (Rattus norvegicus [5]): -50 mmHg | Mean aortic blood pressure (Rattus norvegicus [3]): 152 mmHg

IC50 [1]: 5.2 nM
Structure (SMILES): CC(CS)C(=O)N1[C@H](C(=O)O)C[C@@H]2CCCC[C@@H]21 (stereo in doubt; 9f)
Mean aortic blood pressure (Rattus norvegicus [4]): -72 mmHg | Mean aortic blood pressure (Rattus norvegicus [3]; 30 mg/kg): 193 mmHg

Structure (SMILES): O=C(O)[C@@H]1C[C@@H]2CCCC[C@@H]2N1C(=O)CCS (stereo in doubt; 8b)
Mean aortic blood pressure (Rattus norvegicus [6]): 198 mmHg | Mean aortic blood pressure (Rattus norvegicus [7]): -73 mmHg | Mean aortic blood pressure (Rattus norvegicus [8]): -89 mmHg | Mean aortic blood pressure (Rattus norvegicus [9]): -91 mmHg | Mean aortic blood pressure (Rattus norvegicus [10]): 198 mmHg | IC50 [1]: 13 nM | Mean aortic blood pressure (Rattus norvegicus [3]): 198 mmHg
